We go through one compound from publication PMC10586269 (ACS Omega, 2023).

In experiment [1] the target is T1, PfHsp90-NTD (Plasmodium falciparum, UniProt Q8IC05). The experiment in a line: Competition binding, FITC-geldanamycin fluorescence polarization assay, PfHsp90. Particulars: read-out: FP inhibition % PfHsp90 [10 μM]. A digest of the protocol: (§1)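 Ni-affinity-purified Hsp90 N-terminal domain (PfHsp90-NTD or human Hsp90β-NTD, expressed in E. coli), 100 nM final, mixed with 5 nM FITC-geldanamycin. FP read at 480 nm excitation and 535 nm emission, converted to percent bound FITC-GDA versus the DMSO control.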
T1 sequence (Q8IC05 1-215): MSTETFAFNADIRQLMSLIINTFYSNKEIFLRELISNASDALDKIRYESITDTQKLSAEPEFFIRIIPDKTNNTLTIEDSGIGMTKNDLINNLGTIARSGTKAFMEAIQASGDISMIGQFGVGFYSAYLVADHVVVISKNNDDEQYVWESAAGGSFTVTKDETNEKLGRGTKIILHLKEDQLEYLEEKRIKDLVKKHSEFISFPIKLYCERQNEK

Experiment [2] concerns the target T1, PfHsp90-NTD. The experiment can be described thus: Equilibrium binding kinetics by MP-SPR. An outline of the steps:
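PfHsp90-NTD (20 μg/mL) was immobilised by amine coupling on a carboxymethyl dextran gold chip for multiparametric SPR. Running buffer was PBS with 0.005% Tween 20 and 20 mM EDTA, pH 7.4. Test compound (0–2000/5000 nM) was injected at 50 μL/min, with association for 1 min and dissociation for 9 min at room temperature. Signals were subtracted against a protein-free reference channel and buffer blanks.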

In a further experiment the target is human Hsp90β-NTD (Homo sapiens, UniProt P08238). The experiment is classed as binding. The following applies: 10 μM compound, FITC-GDA displacement. A digest of the protocol:
as §1

Marks after values point to notes of the source that are not given here.

In general, inhibition refers to how much of the control response was suppressed. Broadly, the Kd is the constant that tells how readily two partners part at equilibrium. The low end stands for tighter binding, the high end for weaker binding.

human Hsp90β-NTD, sequence (P08238 1-226): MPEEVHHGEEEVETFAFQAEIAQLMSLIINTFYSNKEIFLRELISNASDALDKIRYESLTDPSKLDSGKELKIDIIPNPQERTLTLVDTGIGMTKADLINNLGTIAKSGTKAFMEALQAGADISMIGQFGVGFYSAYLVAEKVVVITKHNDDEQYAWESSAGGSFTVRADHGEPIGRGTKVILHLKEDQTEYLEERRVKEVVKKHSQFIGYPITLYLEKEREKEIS

As to `COc1ccc2c(c1)[nH]c1c(C)nccc12` [harmine], the inhibition at 10 µM on PfHsp90-NTD [1] is 7 ± 6%. The Kd at PfHsp90-NTD [2] (KD, Kd/Ka) was 1.82 ± 0.1 µM; at PfHsp90-NTD [2] (dissociation rate) it was 3.20 ± 4.8 1/s (×10^–6). Besides, the Ka on PfHsp90-NTD [2] (association) is 17.6 ± 14.9 1/Ms (×10^3). For the same compound, the “FP inhibition% human Hsp90 [10 μM]” value at human Hsp90β-NTD is given as “no inhibition”.
